Results as given in ChEMBL document CHEMBL3407371, “Elimination of a cholecystokinin receptor agonist 'trigger' in an effort to develop positive allosteric modulators without intrinsic agonist activity” (Bioorg Med Chem Lett, 2015).
The source made the active and inactive calls. The calls are words filed in the database; no cut-off is given here.

Key:
[1] = molecular target: T1, Gastrin/cholecystokinin type B receptor (Homo sapiens, UniProt P32239); format: cell-based, CHO
T1 sequence (P32239 whole entry): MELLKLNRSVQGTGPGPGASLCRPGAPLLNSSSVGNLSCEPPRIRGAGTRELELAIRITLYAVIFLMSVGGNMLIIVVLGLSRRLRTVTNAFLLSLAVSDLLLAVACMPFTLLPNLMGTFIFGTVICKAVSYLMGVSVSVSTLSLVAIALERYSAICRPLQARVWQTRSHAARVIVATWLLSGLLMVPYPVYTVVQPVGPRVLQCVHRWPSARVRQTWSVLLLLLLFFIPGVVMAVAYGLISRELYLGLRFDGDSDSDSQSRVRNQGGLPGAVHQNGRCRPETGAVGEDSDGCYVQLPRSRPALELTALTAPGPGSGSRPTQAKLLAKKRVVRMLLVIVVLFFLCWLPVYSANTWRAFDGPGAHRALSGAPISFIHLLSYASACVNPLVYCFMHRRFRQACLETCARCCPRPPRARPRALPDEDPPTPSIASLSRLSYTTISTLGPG

[2] = molecular target: T1, Gastrin/cholecystokinin type B receptor; format: cell-based, CHO; remark: listed apart in the source
[3] = molecular target: T2, Cholecystokinin receptor type A (Homo sapiens, UniProt P32238); test: Activity at CCK1R (unknown origin) expressed in CHO cells assessed as stimulation of intracellular calcium responses; format: functional, cell-based
T2 sequence (P32238 whole entry): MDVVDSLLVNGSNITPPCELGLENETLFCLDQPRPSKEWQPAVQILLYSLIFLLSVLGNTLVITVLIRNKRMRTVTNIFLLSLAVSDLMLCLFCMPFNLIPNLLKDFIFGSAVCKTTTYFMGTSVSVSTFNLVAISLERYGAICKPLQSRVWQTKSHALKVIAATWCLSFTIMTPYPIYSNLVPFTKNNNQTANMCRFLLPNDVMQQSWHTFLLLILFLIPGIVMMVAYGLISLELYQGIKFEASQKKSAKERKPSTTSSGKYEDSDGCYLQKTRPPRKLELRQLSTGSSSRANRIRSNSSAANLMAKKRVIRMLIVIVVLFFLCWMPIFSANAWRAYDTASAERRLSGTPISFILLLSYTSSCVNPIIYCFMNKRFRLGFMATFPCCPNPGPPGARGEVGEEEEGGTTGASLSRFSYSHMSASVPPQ
In short: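 Intact CHO cell lines stably expressing CCK1R or CCK2R; intracellular calcium measured after adding compound alone. Peak responses and EC50 values taken from concentration-response curves. Duplicate determinations, at least three independent experiments, means ± S.E.M.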

[4] = molecular target: T3, Gastrin/cholecystokinin type B receptor (Homo sapiens) (UniProt P32239); test: Activity at CCK2R (unknown origin) expressed in CHO cells assessed as stimulation of intracellular calcium responses; format: functional, cell-based
T3 sequence (whole entry): T1 sequence (P32239 whole entry)
In short: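 Intact CHO cell lines stably expressing CCK1R or CCK2R; intracellular calcium measured after adding compound alone. […] Peak responses and EC50 values taken from concentration-response curves. Duplicate determinations, at least three independent experiments, means ± S.E.M.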

[5] = molecular target: T4, Cholecystokinin receptor type A (Homo sapiens, UniProt P32238, N98T); format: cell-based, CHO
T4 sequence (P32238 whole entry N98T): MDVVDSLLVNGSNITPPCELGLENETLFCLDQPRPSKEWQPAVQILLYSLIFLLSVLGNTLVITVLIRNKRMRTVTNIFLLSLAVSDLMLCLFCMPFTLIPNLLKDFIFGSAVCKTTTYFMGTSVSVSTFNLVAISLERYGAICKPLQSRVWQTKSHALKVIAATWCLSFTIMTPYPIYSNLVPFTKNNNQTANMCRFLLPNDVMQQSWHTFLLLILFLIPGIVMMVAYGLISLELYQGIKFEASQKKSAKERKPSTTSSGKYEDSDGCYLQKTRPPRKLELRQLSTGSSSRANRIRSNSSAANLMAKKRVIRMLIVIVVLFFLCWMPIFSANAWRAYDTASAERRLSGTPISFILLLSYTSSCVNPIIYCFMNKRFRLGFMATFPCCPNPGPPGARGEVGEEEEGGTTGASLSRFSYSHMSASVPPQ

[6] = molecular target: T5, Cholecystokinin receptor type A (Homo sapiens, UniProt P32238, T117V/T118S); format: cell-based, CHO
T5 sequence (P32238 whole entry T117V/T118S): as the sequence (P32238 whole entry N98T) above, with T98N, T117V, T118S counted along it

[7] = molecular target: T6, Cholecystokinin receptor type A (Homo sapiens, UniProt P32238); format: cell-based; settings: cho
[8] = molecular target: T7, Cholecystokinin receptor type A (Homo sapiens, UniProt P32238, L356H); format: cell-based, CHO
T7 sequence (P32238 whole entry L356H): as the sequence (P32238 whole entry N98T) above, with T98N, L356H counted along it

[9] = molecular target: T4, Cholecystokinin receptor type A; format: cell-based, CHO; remark: listed apart in the source
[10] = molecular target: T5, Cholecystokinin receptor type A; format: cell-based, CHO; remark: listed apart in the source
[11] = molecular target: T6, Cholecystokinin receptor type A; format: cell-based; settings: cho; remark: listed apart in the source
[12] = molecular target: T7, Cholecystokinin receptor type A; format: cell-based, CHO; remark: listed apart in the source
[13] = molecular target: T6, Cholecystokinin receptor type A; format: cell-based; settings: cho; remark: listed apart in the source
[14] = molecular target: T8, Cholecystokinin receptor type A (Homo sapiens) (UniProt P32238); settings: CHO, 1 uM
T8 sequence (whole entry): T2 sequence (P32238 whole entry)

[15] = molecular target: T2, Cholecystokinin receptor type A; format: cell-based, CHO
[16] = molecular target: T2, Cholecystokinin receptor type A; format: cell-based, CHO; remark: listed apart in the source
[17] = molecular target: T1, Gastrin/cholecystokinin type B receptor; format: cell-based, CHO; remark: listed apart in the source
[18] = molecular target: T2, Cholecystokinin receptor type A; format: functional, cell-based; settings: cho

Structure (SMILES) | IC50 [1] | IC50 [2] | EC50 [3] | Activity [4] | IC50 ([5]; read-out: IC50) | IC50 [6] | IC50 [7] | IC50 [8] | IC50 [9] | IC50 [10] | IC50 [11] | IC50 [12] | IC50 [13] | inhibition [14] | IC50 [15] | IC50 [16] | IC50 [17] | EC50 [18] | IC50 ([5]; cho)
COc1ccc(N(C)C(=O)CN2C(=O)C(NC(=O)Nc3ccccc3)C(=O)N(c3ccccc3)c3ccccc32)cc1 (stereo not given) | 48.6 nM | 20.3 nM | 90 nM | inactive | 875 nM | 50.2 nM | > 1000 nM | 233 nM | 40.3 nM | 334 nM | 151 nM | 153 nM | Not Active | inactive | – | – | – | – | –
CC(C)N(C(=O)CN1C(=O)[C@H](NC(=O)Nc2cccc(C(=O)O)c2)C(=O)N(c2ccccc2)c2ccccc21)c1ccccc1 | 5.6 nM | – | 0.8 nM | inactive | – | – | – | – | – | – | – | – | – | – | 105 nM | 128 nM | 2.7 nM | Not Active | –
O=C(CN1C(=O)C(NC(=O)Nc2ccccc2)C(=O)N(c2ccccc2)c2ccccc21)Nc1ccccc1 (stereo not given) | – | – | – | inactive | – | – | – | – | – | – | – | – | Not Active | inactive | – | – | – | – | Not Active
